Measurements published in ChEMBL document CHEMBL2157866, “Virtual screening and computational optimization for the discovery of covalent prolyl oligopeptidase inhibitors with activity in human cells” (J Med Chem, 2012).

Legend:
[1] = substrate: Cc1cc(=O)oc2cc(NC(=O)[C@@H]3CCCN3C(=O)CNC(=O)OCc3ccccc3)ccc12; assay: Activity of POP in human LNZ308 cell extracts incubated for 30 mins by fluorimetric assay
Outline: (§1)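 Confluent cell monolayers lysed in PBS with 0.1% Triton X-100. Increasing Z-Gly-Pro-AMC concentrations added; fluorescence increase (ex/em 360/460 nm) recorded for 30 min at 37 °C. KM read graphically from a double-reciprocal Michaelis–Menten plot.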

[2] = substrate: Cc1cc(=O)oc2cc(NC(=O)[C@@H]3CCCN3C(=O)CNC(=O)OCc3ccccc3)ccc12; assay: Activity of POP in human LN229 cell extracts incubated for 30 mins by fluorimetric assay; outline: as §1
[3] = substrate: Cc1cc(=O)oc2cc(NC(=O)[C@@H]3CCCN3C(=O)CNC(=O)OCc3ccccc3)ccc12; assay: Activity of POP in human LN18 cell extracts incubated for 30 mins by fluorimetric assay; outline: as §1
[4] = substrate: Cc1cc(=O)oc2cc(NC(=O)[C@@H]3CCCN3C(=O)CNC(=O)OCc3ccccc3)ccc12; assay: Activity of human recombinant POP incubated for 30 mins by fluorimetric assay
Outline: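 Recombinant human POP/PREP stock diluted in PBS containing 1 mg/mL BSA. Increasing Z-Gly-Pro-AMC concentrations added; fluorescence (ex/em 360/460 nm) followed for 30 min at 37 °C. KM determined graphically from a double-reciprocal Michaelis–Menten plot.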

[5] = substrate: Cc1cc(=O)oc2cc(NC(=O)[C@@H]3CCCN3C(=O)CNC(=O)OCc3ccccc3)ccc12; assay: Activity of POP in human HCEC cell extracts incubated for 30 mins by fluorimetric assay; outline: as §1

B1: Prolyl endopeptidase (Homo sapiens), P48147 (protein)
chain: MLSLQYPDVYRDETAVQDYHGHKICDPYAWLEDPDSEQTKAFVEAQNKITVPFLEQCPIRGLYKERMTELYDYPKYSCHFKKGKRYFYFYNTGLQNQRVLYVQDSLEGEARVFLDPNILSDDGTVALRGYAFSEDGEYFAYGLSASGSDWVTIKFMKVDGAKELPDVLERVKFSCMAWTHDGKGMFYNSYPQQDGKSDGTETSTNLHQKLYYHVLGTDQSEDILCAEFPDEPKWMGGAELSDDGRYVLLSIREGCDPVNRLWYCDLQQESSGIAGILKWVKLIDNFEGEYDYVTNEGTVFTFKTNRQSPNYRVINIDFRDPEESKWKVLVPEHEKDVLEWIACVRSNFLVLCYLHDVKNILQLHDLTTGALLKTFPLDVGSIVGYSGQKKDTEIFYQFTSFLSPGIIYHCDLTKEELEPRVFREVTVKGIDASDYQTVQIFYPSKDGTKIPMFIVHKKGIKLDGSHPAFLYGYGGFNISITPNYSVSRLIFVRHMGGILAVANIRGGGEYGETWHKGGILANKQNCFDDFQCAAEYLIKEGYTSPKRLTINGGSNGGLLVAACANQRPDLFGCVIAQVGVMDMLKFHKYTIGHAWTTDYGCSDSKQHFEWLVKYSPLHNVKLPEADDIQYPSMLLLTADHDDRVVPLHSLKFIATLQYIVGRSRKQSNPLLIHVDTKAGHGAGKPTAKVIEEVSDMFAFIARCLNVDWIP
[1]
  Km: 8.1 µM
[2]
  Km: 6.7 µM
[3]
  Km: 8.5 µM
[4]
  Km: 8.5 µM
[5]
  Km: 7 µM
